Experiments:
[1] = Inhibition of [3H]-cytisine binding to neuronal nicotinic acetylcholine receptor of rat brain
How it was run: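 Test compounds run as oxalate salts. Ki values are reported as mean ± SEM of three independent experiments, each performed in triplicate.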

[2] = biological target: Neuronal acetylcholine receptor (Rattus norvegicus) (UniProt P04757+P09483+P12389+P12390+P12392+P43144+Q9JLB5+P12391+P43143+P20420+Q05941); test: Percent Inhibition of [3H]cytisine binding at neuronal nicotinic acetylcholine receptor in rat brain at 100 uM; assay type: tissue-based

For `Cc1cc(C2CCC3CC[C@@H]2N3)on1` (some centres not stated), which Ki [1] is on record?
Its Ki is 3 nM.

Which Ki [1] does the source give for `Clc1ccc(C2CC3CC[C@@H]2N3)cn1` (some centres not stated) here?
Its Ki is 0.79 nM.

Which Ki [1] does the source give for `CN1CCC[C@H]1c1ccccc1` here?
Its Ki is 8 nM.

Which Ki [1] does the source give for `Cc1cc(C2CC3CCC(C2)N3)on1` (stereo in doubt; 15a) here?
The Ki was 18000 nM.

For `Cc1cc(C2CC3CCC(C2)N3)on1` (stereo in doubt; 15b), which Ki [1] is on record?
Its Ki is 148 nM.

Which Ki [1] does the source give for `Clc1ccc([C@H]2CCC3CCC2N3)cn1` (some centres not stated) here?
The Ki was 1.04 nM.

With `Cc1cc(C2CC3CCC(C2)N3C)on1` (configuration not stated) as the compound, how does the inhibition [2] read?
The inhibition was 40%.

And the Ki [1]?
The Ki was 194 nM.

For `Cc1cc([C@@H]2CCC3CCC2N3)on1` (some centres not stated), which Ki [1] is on record?
Its Ki is 26000 nM.

For `Cc1cc(C2=CC3CCC(C2)N3)on1` (configuration not stated), which Ki [1] is on record?
Its Ki is 320 nM.

For `Cc1cc(C2CC[C@H]3CCC2N3C)on1` (some centres not stated), which Ki [1] is on record?
Its Ki is 1470 nM.

For `Cc1cc(C2=CC3CCC(C2)N3C)on1` (configuration not stated), which Ki [1] is on record?
Its Ki is 720 nM.

Reference: ChEMBL document CHEMBL1147501, “Synthesis and nicotinic acetylcholine receptor binding affinities of 2- and 3-isoxazolyl-8-azabicyclo[3.2.1]octanes” (Bioorg Med Chem Lett, 2004)
